MEKK2wt PB1 HTS: raises or lowers MEK5 binding to wildtype human MEKK2 PB1 domain | Q9Y2U5 | bead flow cytometry, Alexa488-MEK5 binding to MEKK2 WT; actives lie on both sides | binding response (% of control), % at 10 µM | 290,000 tested, 1.1% active | AID 1531; in the data active = binding response below about 67% or above about 130%
PREPL inhibitor: inhibitors of human prolyl oligopeptidase-like enzyme PREPL; Q4J6C6; recombinant PREPL, fluorescence polarization activity-based probe; 320,000 tested, 0.68% active; inhibition, % at 5.96 µM; in the data active = inhibition above about 43%;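 also: 0% = enzyme with DMSO and 100% = wells lacking enzyme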
Apaf-1 inh: inhibitors of human Apaf-1 apoptosome | reconstituted apoptosome caspase-3 activity, DEVD-Rh110 fluorescence | inhibition, % at 20 µM | 330,000 tested, 0.71% active | O14727; active = inhibition of at least 40% at 20 µM;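 also: plate controls were DMSO wells for no effect and DEVD-CHO caspase inhibitor wells for full effect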
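Material: biochemical Apaf-1 apoptosome reconstitution. Medium: Hepes buffer, pH 7.5. Also added: cytochrome c activation, bis-DEVD rhodamine 110 substrate. Timing: 30 min compound preincubation, 50 min activation, room temperature. Measured by: rhodamine 110 fluorescence at Ex 480/Em 540 nm.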
UBC13 polyUb: inhibitors of human UBC13 polyubiquitin chain formation; 330,000 tested, 0.47% active; inhibition, % at 20 µM; TR-FRET; in the data active = inhibition above about 45%, passing the limit was not always enough
MEKK2 mut-MEK5: signal of MEK5 binding to mutant human MEKK2 PB1 domain; bead flow cytometry, Alexa488-MEK5 binding to MEKK2 mutant; percent response, % at 10 µM; 290,000 tested, 0.35% active; AID 1530; in the data active = percent response above about 24%, passing the limit was not always enough
MEKK3 PB1 HTS: raises or lowers MEK5 binding to the human MEKK3 PB1 domain; 290,000 tested, 1.4% active; Q99759; AID 1529; binding response (% of control), % at 10 µM; bead-based flow cytometry, Alexa488-MEK5 binding to MEKK3; actives lie on both sides; 0 = blocked by unlabeled MEK5, 100 = vehicle;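 active = binding response more than 3 SD above or below the average of its plate-row segment, actives on both sides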;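 also: Alexa488 bead fluorescence after subtracting the streptavidin-only scavenger bead signal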
Target sequence (Q99759 whole entry, looked up, the tested form may be a part): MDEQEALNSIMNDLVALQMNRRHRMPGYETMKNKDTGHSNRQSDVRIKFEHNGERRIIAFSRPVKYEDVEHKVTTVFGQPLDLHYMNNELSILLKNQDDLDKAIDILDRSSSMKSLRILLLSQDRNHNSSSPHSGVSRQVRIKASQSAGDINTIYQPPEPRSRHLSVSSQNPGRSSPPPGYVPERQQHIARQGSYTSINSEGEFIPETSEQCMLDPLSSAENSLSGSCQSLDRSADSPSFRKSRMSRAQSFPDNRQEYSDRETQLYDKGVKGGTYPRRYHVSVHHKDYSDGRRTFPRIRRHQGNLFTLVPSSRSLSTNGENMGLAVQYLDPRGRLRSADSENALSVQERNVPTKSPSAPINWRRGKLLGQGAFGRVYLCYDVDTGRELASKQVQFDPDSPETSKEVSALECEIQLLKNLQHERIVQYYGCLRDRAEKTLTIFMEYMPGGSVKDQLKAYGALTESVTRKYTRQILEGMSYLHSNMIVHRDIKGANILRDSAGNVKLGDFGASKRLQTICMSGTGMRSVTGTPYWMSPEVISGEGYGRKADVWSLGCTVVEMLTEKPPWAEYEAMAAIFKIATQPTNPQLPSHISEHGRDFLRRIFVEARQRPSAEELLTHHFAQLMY
Starred values were filed as active, the others as inactive; / = no result shown; [ ] = remark or other dose. This is a sample that favours compounds with a hit; in the whole collection about 3.1% have one here.

SMILES | MEKK2wt PB1 HTS | PREPL inhibitor | Apaf-1 inh | UBC13 polyUb | MEKK2 mut-MEK5 | MEKK3 PB1 HTS
COc1cc(OC)c2c(-c3ccccc3)cc(=O)oc2c1C(CC(=O)N1CCN(c2ccccc2)CC1)c1ccc2c(c1)OCO2 (centres undefined) | 145.0* | / | / | / | 0.0 | 131.0*
CC1CCC2(CC1)NC(=O)N(CC(=O)NCCc1ccc(F)cc1)C2=O (centres undefined) | / | -7.9 | -2.9 | 2.8 | / | /
Cc1cc(CN2CCCC(C(=O)Nc3cccc(-n4cccn4)c3)C2)cc(C)c1O (centres undefined) | 112.0 | -9.0 | 2.8 | 8.4 | -1.0 | 102.0
COc1ccc2c(Cl)c(C(=O)N/N=C/c3c(C)[nH]c4ccccc34)sc2c1 | 48.0*[inhibitor] | 19.9 | -0.7 | 1.7 | 22.0 | 96.0
C1CC(CN2CCOCC2)CN(Cc2nc(CC3CC3)no2)C1 (centres undefined) | 100.0 | 3.8 | -1.0 | -4.9 | -3.0 | 101.0
O=C(CCCc1ccccc1)Nc1ccnn1C1CCN(Cc2ccc(CO)o2)CC1 | 89.0 | 18.1 | 6.6 | -0.7 | -10.0 | 87.0
N#Cc1c(N(CCO)CCO)nc(N)c2c(N)nc3c(c12)CC(=O)N3CC1CCCO1 (centres undefined) | 87.0 | 14.3 | 97.6* | -13.8 | -17.0 | 91.0
O=[N+]([O-])c1ccc(/C=C/c2ccncc2)cc1 | -2.0*[inhibitor] | -17.8 | / | / | 8.0 | 99.0
Cc1ccc(C(C)C)c(OCc2nn(CC(=O)c3ccc(OC(F)F)cc3)c3[n+]2CCCCC3)c1 | 217.0* | 28.8 | 26.1 | 44.3 | 47.0 | 114.0
C#CCOCCOCCOCCNc1nc(N2CCN(C(=O)CCCCCCCCCCNC(=O)[C@H]([C@@H](C)CC)n3cc(CCCCCN)nn3)CC2)nc(N2CCN(C(=O)CCCCCCCCCCNC(=O)[C@@H]([C@H](C)CC)n3cc(CCCCCN)nn3)CC2)n1 | / | 59.4* | 78.1* | 122.6* | / | /
COC(=O)CN1C(=O)C(C)(C)Oc2ccc(C(=O)Nc3ccccc3F)cc21 | 103.0 | 13.3 | 4.8 | 1.8 | 8.0 | 103.0
CCn1c(C)c(C)c2cc(C(=O)NCCN3CCCCCC3)ccc21 | 145.0* | 28.8 | 33.4 | 15.5 | 19.0 | 105.0
COc1ccc(/C(C)=N/NC2=NCCN2)cc1Cl | 116.0 | / | 6.7 | 14.4 | 7.0 | 102.0
CN1CCc2c(sc(NC(=O)CS(=O)(=O)c3ccccc3)c2C(N)=O)C1 | / | 10.7 | -13.3 | -7.3 | / | /
Cc1cc(N2CCCC2)c(C)cc1C=O | -46.0* | 20.7 | 11.8 | -2.4 | -6.0 | 95.0
CN1CCc2c(sc(NC(=O)c3ccc(C(=O)c4ccccc4)cc3)c2C(N)=O)C1 | 117.0 | 11.0 | 43.7* | 7.0 | 14.0 | 101.0
c1coc(C2Nc3cccc4cccc(c34)N2)c1 | 98.0 | 43.4* | 30.8 | -27.4 | 6.0 | 98.0
COc1cccc2cc(C(=O)NCCN3CCOCC3)c(=O)oc12 | 95.0 | -7.6 | -5.2 | 7.7 | 1.0 | 97.0
CCCN(CC(=O)Nc1ccccc1OC)C(=O)c1cc(S(=O)(=O)NCc2ccccc2)ccc1C | 108.0 | 0.5 | 61.7* | 29.1 | 6.0 | 104.0
CCN1/C(=C\C(=S)Nc2ccccc2)Sc2ccccc21 | 82.0 | 2.9 | -3.5 | 9.5 | -6.0 | 89.0
Cc1[nH]c2ccccc2c1/C=N/NC(=O)c1cccc(Br)c1 | 42.0* | 21.7 | 2.3 | 11.5 | 64.0* | 111.0
O=c1[nH]c(SCc2nc3ccccc3n2Cc2ccccc2)nc2ccccc12 | 97.0 | -5.2 | 15.6 | 6.0 | -4.0 | 93.0
COc1cccc(CN(C)CC(=O)NNC(=O)c2ccc(Cl)cc2)c1 | 94.0 | 14.7 | 11.3 | -1.7 | 6.0 | 94.0
O=[N+]([O-])c1ccc(/C=C2\CCC(C3=CCCC3)=C2N2CCOCC2)cc1 | 1.0* | 15.9 | 0.2 | -33.4 | 2.0 | 101.0
CC(=O)[C@@H]1[C@@H]2C(=O)N(C3CCCCC3)C(=O)[C@@H]2C2c3ccccc3C=CN21 (some centres undefined) | 104.0 | -21.9 | 84.1* | -1.4 | 9.0 | 108.0
Cn1c2ccccc2c(=O)c2ccc(C#Cc3ccc(N)cc3)cc21 | 22.0* | 23.2 | 9.1 | -10.1 | 8.0 | 102.0
CC(=O)Nc1ccc(S(=O)(=O)N2CCN=C2SCc2ccccc2C)cc1 | 108.0 | -1.7 | -12.1 | 7.9 | 7.0 | 101.0
COc1ccc(-c2cc(-c3c(O)c(OC)c4occc4c3OC)[nH]n2)cc1OC | 110.0 | 50.9* | 13.1 | 9.7 | 3.0 | 103.0
CCN(CC)CCCNC(=O)c1cc2c(-c3cccc(OC)c3)nn(C)c2s1 | 120.0 | -5.1 | 7.7 | 32.7 | 13.0 | 101.0

From PubChem
